# Experimental data taken from PMC9801203 (Poultry Science, 2022).
# Like-named read-outs stand apart in the source and are kept apart here. Marks after values point to notes of the source that are not given here.
# How the values were obtained:
# chicken embryos [1] = type: in vivo, Gallus gallus domesticus; details: for effect on chick quality (in words): compared with control group; for Early dead embryos: embryos dead up to 7 d of incubation; for Late dead embryos: embryos died after 7 d of incubation; for Hatchability: hatchability of fertile eggs; for BW: hatched chicks; for BW / Chicks quality: Average score of chicks with score <100: mean ± SD; for Chicks quality: Average score of all chicks: maximum score 100, mean ± SD
# In short: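 Hatching eggs in groups of 30 per repetition: one control without puncture, one punctured without injection. A 0.5 mm needle puncture delivered 0.25, 0.50 or 0.75 µg/egg in 50 µL ultrapure water (sonicated, autoclaved 108°C, 3 min); the site was sealed with plaster. Incubation at 37.5–38.5°C and 50–60% RH, turned 45° every 2 h. Candling at days 6 and 18; early deaths ≤7 d. Hatched chicks were weighed and quality-scored (maximum 100).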
# [2] = toxin levels in tissues of hatched chicks after in ovo injection; type: in vivo, Gallus gallus domesticus; details: for Toxin level in heart / Toxin level in kidneys / Toxin level in liver / Toxin level in serum / Toxin level in yolk sac: hatched chicks, mean ± SD; for presence as potential metabolite of OTA and 2’R-OTA in isolated organs: chicks after in ovo injection of OTA or 2’R-OTA
# In short: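 Eggs (30/group) punctured with a 0.5 mm needle, injected with test compound at 0.25, 0.50 or 0.75 µg/egg in 50 µL ultra-pure water, sealed; incubated 37.5–38.5°C, 50–60% RH, turned 45° every 2 h. Hatched chicks decapitated; serum and tissues (200 mg) deconjugated with β-glucuronidase/arylsulfatase overnight at 37°C, acetonitrile-based extraction, ¹³C₂₀-OTA internal standard, HPLC-MS/MS positive mode.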
# [3] = system: chicken embryo fibroblasts cell line SL-29 (ATCC CRL1590); assay: MTT cytotoxicity assay, 48 h exposure; type: cell-based, Gallus gallus
# In short: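 SL-29 chicken embryo fibroblasts were grown in DMEM with 5% FBS, 5% tryptose phosphate broth, 2 mM L-glutamine and penicillin/streptomycin at 37°C and 5% CO2. Cells were exposed to a ten-point twofold dilution series for 48 h at 37°C and 5% CO2. MTT (5 mg/mL stock in PBS) was added for 4 h and removed. Formazan was dissolved in DMSO and absorbance read at 510 nm. Samples below 50% were considered toxic.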
# [4] = system: human liver carcinoma cell line HepG2; details: HepG2 cells; ref Cramer et al. (2010); cited from earlier work
# [5] = humans, calculated; ref Sueck et al. (2019b); cited from earlier work
# chicken embryos [6] = details: 1 µg/egg, after 9 d of incubation; ref Hassan et al. (2012a); cited from earlier work
# [7] = chickens; ref Galtier et al., 1981; cited from earlier work
# [8] = pigs; ref Harwig et al., 1983; cited from earlier work
# HeLa cells = details: acute toxicity, ref Xiao et al., 1996; cited from earlier work
# IHKE cells = details: cytotoxicity, ref Bittner et al., 2015; cited from earlier work
# embryos of Danio rerio = details: ref Haq et al., 2016; cited from earlier work
# [9] = system: serum-free cultures of embryonic brains of Tetra SL chick stage 29; details: 8-day exposure, embryonic chick brain cultures; ref Bruinink et al. (1998); cited from earlier work
# [10] = MTT reduction, SL-29 cells, 48 h exposure
smiles,measurement,setting,value
"C[C@@H]1Cc2c(Cl)cc(C(=O)N[C@H](Cc3ccccc3)C(=O)O)c(O)c2C(=O)O1 [2’R-OTA, 2’R-ochratoxin A]",effect on chick quality (in words),chicken embryos [1],did not reduce chick quality
same,Chicks quality: Chicks with score 100,chicken embryos [1]; in ovo injection 0.25 µg/egg,96.6%^c
same,Early dead embryos,chicken embryos [1]; in ovo injection 0.25 µg/egg,14.4%^bc
same,Late dead embryos,chicken embryos [1]; in ovo injection 0.25 µg/egg,6.6%^b
same,Hatchability,chicken embryos [1]; in ovo injection 0.25 µg/egg,61.1%^b
same,BW,chicken embryos [1]; in ovo injection 0.25 µg/egg,41.83 ± 2.54^a g
same,Chicks quality: Average score of all chicks,chicken embryos [1]; in ovo injection 0.25 µg/egg,98.97 ± 5.57^b
same,Chicks quality: Average score of chicks with score <100,chicken embryos [1]; in ovo injection 0.25 µg/egg,80.00 ± 0.00^a
same,Chicks quality: Chicks with score 100,chicken embryos [1]; in ovo injection 0.50 µg/egg,68.6%^ab
same,Early dead embryos,chicken embryos [1]; in ovo injection 0.50 µg/egg,15.5%^bc
same,Late dead embryos,chicken embryos [1]; in ovo injection 0.50 µg/egg,4.4%^b
same,Hatchability,chicken embryos [1]; in ovo injection 0.50 µg/egg,58.9%^b
same,BW,chicken embryos [1]; in ovo injection 0.50 µg/egg,41.59 ± 2.91^a g
same,Chicks quality: Average score of all chicks,chicken embryos [1]; in ovo injection 0.50 µg/egg,96.03 ± 8.37^ab
same,Chicks quality: Average score of chicks with score <100,chicken embryos [1]; in ovo injection 0.50 µg/egg,87.36 ± 10.85^a
same,Chicks quality: Chicks with score 100,chicken embryos [1]; in ovo injection 0.75 µg/egg,70.8%^b
same,Early dead embryos,chicken embryos [1]; in ovo injection 0.75 µg/egg,21.1%^c
same,Late dead embryos,chicken embryos [1]; in ovo injection 0.75 µg/egg,11.1%^c
same,Hatchability,chicken embryos [1]; in ovo injection 0.75 µg/egg,46.7%^b
same,BW,chicken embryos [1]; in ovo injection 0.75 µg/egg,42.43 ± 2.90^a g
same,Chicks quality: Average score of all chicks,chicken embryos [1]; in ovo injection 0.75 µg/egg,94.08 ± 14.62^ab
same,Chicks quality: Average score of chicks with score <100,chicken embryos [1]; in ovo injection 0.75 µg/egg,79.71 ± 21.88^ab
same,Toxin level in heart,[2]; in ovo injection 0.25 µg/egg,0.00 ± 0.00a µg/kg
same,Toxin level in kidneys,[2]; in ovo injection 0.25 µg/egg,1.18 ± 0.07b µg/kg
same,Toxin level in liver,[2]; in ovo injection 0.25 µg/egg,1.11 ± 0.02b µg/kg
same,Toxin level in serum,[2]; in ovo injection 0.25 µg/egg,0.38 ± 0.00 µg·days/kg
same,Toxin level in yolk sac,[2]; in ovo injection 0.25 µg/egg,4.65 ± 0.04b µg/kg
same,Toxin level in heart,[2]; in ovo injection 0.50 µg/egg,0.32 ± 0.02c µg/kg
same,Toxin level in kidneys,[2]; in ovo injection 0.50 µg/egg,1.59 ± 0.07c µg/kg
same,Toxin level in liver,[2]; in ovo injection 0.50 µg/egg,2.81 ± 0.16c µg/kg
same,Toxin level in serum,[2]; in ovo injection 0.50 µg/egg,0.30 ± 0.00c µg/kg
same,Toxin level in yolk sac,[2]; in ovo injection 0.50 µg/egg,7.52 ± 0.26 µg·days/kg
same,Toxin level in heart,[2]; in ovo injection 0.75 µg/egg,0.87 ± 0.02e µg/kg
same,Toxin level in kidneys,[2]; in ovo injection 0.75 µg/egg,5.19 ± 0.14f µg/kg
same,Toxin level in liver,[2]; in ovo injection 0.75 µg/egg,12.68 ± 0.10f µg/kg
same,Toxin level in serum,[2]; in ovo injection 0.75 µg/egg,1.87 ± 0.02f µg/kg
same,Toxin level in yolk sac,[2]; in ovo injection 0.75 µg/egg,19.83 ± 0.63g µg/kg
same,IC50,[3]; [10],6.54 µM
same,cytotoxic effect relative to OTA,[4],approx. Tenfold lower cytotoxic effect
same,biological half-life,[5],approx. 6 mo
"C[C@@H]1Cc2c(Cl)cc(C(=O)N[C@@H](Cc3ccccc3)C(=O)O)c(O)c2C(=O)O1 [OTA, ochratoxin A]",effect on chick quality (in words),chicken embryos [1],considerably reduced the number of chicks with a score of 100
same,Chicks quality: Chicks with score 100,chicken embryos [1]; in ovo injection 0.25 µg/egg,82.7%^bc
same,Early dead embryos,chicken embryos [1]; in ovo injection 0.25 µg/egg,12.2%^b
same,Late dead embryos,chicken embryos [1]; in ovo injection 0.25 µg/egg,4.4%^b
same,Hatchability,chicken embryos [1]; in ovo injection 0.25 µg/egg,58.9%^b
same,BW,chicken embryos [1]; in ovo injection 0.25 µg/egg,41.53 ± 3.06^a g
same,Chicks quality: Average score of all chicks,chicken embryos [1]; in ovo injection 0.25 µg/egg,97.02 ± 9.51^b
same,Chicks quality: Average score of chicks with score <100,chicken embryos [1]; in ovo injection 0.25 µg/egg,82.78 ± 17.33^a
same,Early dead embryos,chicken embryos [1]; in ovo injection 0.50 µg/egg,12.2%^b
same,Late dead embryos,chicken embryos [1]; in ovo injection 0.50 µg/egg,8.9%^b
same,Hatchability,chicken embryos [1]; in ovo injection 0.50 µg/egg,50.0%^ab
same,BW,chicken embryos [1]; in ovo injection 0.50 µg/egg,41.59 ± 3.12^a g
same,Chicks quality: Average score of all chicks,chicken embryos [1]; in ovo injection 0.50 µg/egg,98.77 ± 4.52^b
same,Chicks quality: Average score of chicks with score <100,chicken embryos [1]; in ovo injection 0.50 µg/egg,88.00 ± 9.27^a
same,Chicks quality: Chicks with score 100,chicken embryos [1]; in ovo injection 0.75 µg/egg,63.3%^a
same,Early dead embryos,chicken embryos [1]; in ovo injection 0.75 µg/egg,31.1%^d
same,Late dead embryos,chicken embryos [1]; in ovo injection 0.75 µg/egg,4.4%^b
same,Hatchability,chicken embryos [1]; in ovo injection 0.75 µg/egg,35.6%^a
same,BW,chicken embryos [1]; in ovo injection 0.75 µg/egg,41.42 ± 3.71^a g
same,Chicks quality: Average score of all chicks,chicken embryos [1]; in ovo injection 0.75 µg/egg,91.03 ± 19.55^a
same,Chicks quality: Average score of chicks with score <100,chicken embryos [1]; in ovo injection 0.75 µg/egg,75.55 ± 26.30^b
same,Toxin level in heart,[2]; in ovo injection 0.25 µg/egg,0.00 ± 0.00a µg/kg
same,Toxin level in kidneys,[2]; in ovo injection 0.25 µg/egg,2.70 ± 0.07 µg·days/kg
same,Toxin level in liver,[2]; in ovo injection 0.25 µg/egg,4.37 ± 0.04 µg·days/kg
same,Toxin level in serum,[2]; in ovo injection 0.25 µg/egg,0.22 ± 0.00b µg/kg
same,Toxin level in yolk sac,[2]; in ovo injection 0.25 µg/egg,7.04 ± 0.08c µg/kg
same,Toxin level in heart,[2]; in ovo injection 0.50 µg/egg,0.25 ± 0.01b µg/kg
same,Toxin level in kidneys,[2]; in ovo injection 0.50 µg/egg,4.56 ± 0.21e µg/kg
same,Toxin level in liver,[2]; in ovo injection 0.50 µg/egg,7.12 ± 0.19e µg/kg
same,Toxin level in serum,[2]; in ovo injection 0.50 µg/egg,0.31 ± 0.00c µg/kg
same,Toxin level in yolk sac,[2]; in ovo injection 0.50 µg/egg,10.43 ± 0.21e µg/kg
same,Toxin level in heart,[2]; in ovo injection 0.75 µg/egg,0.59 ± 0.01 µg·days/kg
same,Toxin level in kidneys,[2]; in ovo injection 0.75 µg/egg,11.83 ± 0.35g µg/kg
same,Toxin level in liver,[2]; in ovo injection 0.75 µg/egg,16.02 ± 0.28g µg/kg
same,Toxin level in serum,[2]; in ovo injection 0.75 µg/egg,0.61 ± 0.01e µg/kg
same,Toxin level in yolk sac,[2]; in ovo injection 0.75 µg/egg,12.40 ± 0.31f µg/kg
same,IC50,"[3]; Gallus gallus, Fibroblast, 48 h",0.24 µM
same,embryo defect: beak hypoplasia,chicken embryos [6],45%
same,embryo defect: beak retrognathism,chicken embryos [6],12%
same,embryo defect: cleft spine,chicken embryos [6],10%
same,embryo defect: exencephaly,chicken embryos [6],4%
same,embryo defect: microphthalmia,chicken embryos [6],35%
same,embryo defect: no eye development,chicken embryos [6],49%
same,embryo defect: nonunited abdominal integuments,chicken embryos [6],8%
same,embryo defect: reduced body weight,chicken embryos [6],15%
same,half-life,[7],4.1 h
same,biological half-life,[5],1 mo
same,order of organs in which the toxin accumulated,[8],kidneys > liver > muscle tissue and fat
same,IC50,HeLa cells,5 µM
same,IC50,IHKE cells,0.5 µM
same,teratogenicity and mortality (in words),embryos of Danio rerio,high OTA teratogenicity
"C[C@@H]1Cc2ccc(C(=O)N[C@@H](Cc3ccccc3)C(=O)O)c(O)c2C(=O)O1 [OTB, ochratoxin B]",presence as potential metabolite of OTA and 2’R-OTA in isolated organs,[2],not found in any of the organs tested above the LOD
same,IC50,[3]; [10],7.96 µM
"C[C@@H]1Cc2c(Cl)cc(C(=O)O)c(O)c2C(=O)O1 [OTα, α-ochratoxin]",presence as potential metabolite of OTA and 2’R-OTA in isolated organs,[2],not found in any of the organs tested above the LOD
same,IC50,[3]; [10],5.26 µM
same,IC50,HeLa cells,560 µM
same,nontoxic up to (concentration),IHKE cells,≥ 50 µM
same,neurotoxic effects not observed up to (concentration),[9],≥ 15 µM
same,teratogenicity and mortality (in words),embryos of Danio rerio,negligible teratogenicity and mortality
